{"data": "Assay results pooled from the literature", "observed": "metabolic stability", "species": "human", "note": "Protocols differ between the studies behind these lines."}
{"SMILES": "Cc1[nH]c(C)c(S(=O)(=O)Nc2ccc(S(F)(F)(F)(F)F)c(Cl)c2)c1C(=O)N1CCC(F)(F)C1", "test system": "liver microsomes", "measurement": "microsomal CLint", "result": "53.1 µL/min/mg"}
{"SMILES": "C[C@]12CC[C@H]3[C@@H](CCC4=CC(=O)CC[C@@]43C)[C@@H]1CC[C@@H]2O", "test system": "liver microsomes", "setting": "pH 7.4", "measurement": "scaled CLint", "result": "125 mL/min/kg"}
{"SMILES": "O=c1[nH]c2ccccc2n1C1CCN(CCCC(c2ccc(F)cc2)c2ccc(F)cc2)CC1", "test system": "liver microsomes", "setting": "100 ng/mL", "measurement": "microsomal CLint", "result": "3.4 µL/min/mg"}
{"SMILES": "CC1(C)NC(=O)N(c2cc(Cl)c(F)c(C(F)(F)F)c2)C1=O", "test system": "liver microsomes", "measurement": "microsomal CLint", "result": "< 7 µL/min/mg"}
{"SMILES": "O=C1CCC(N2Cc3c(ccc4c3OCC43CCN(Cc4ccccc4)CC3)C2=O)C(=O)N1 (stereo not shown)", "test system": "liver microsomes", "setting": "1 µM", "measurement": "scaled CLint", "result": "20.9 mL/min/kg"}
{"SMILES": "CC1(C)NC(=O)N(c2ccc(F)c(C(F)(F)F)c2F)C1=O", "test system": "liver microsomes", "measurement": "microsomal CLint", "result": "< 7 µL/min/mg"}
{"SMILES": "C[C@]12CC[C@H]3[C@@H](CCC4=CC(=O)CC[C@@]43C)[C@@H]1CC[C@@H]2O", "test system": "liver microsomes", "measurement": "microsomal CLint", "result": "63.9 µL/min/mg"}
{"SMILES": "NCCOCC(=O)N1CCCC(C(=O)NCc2nc(-c3ccc(-c4ccc(F)cc4)cc3)cs2)C1 (stereo not shown)", "test system": "liver microsomes", "measurement": "scaled CLint", "result": "< 4.3 mL/min/kg"}
{"SMILES": "Cc1[nH]c(C)c(S(=O)(=O)Nc2ccc(S(F)(F)(F)(F)F)cc2)c1C(=O)N1CCC(F)(F)C1", "test system": "liver microsomes", "measurement": "microsomal CLint", "result": "26 µL/min/mg"}
{"SMILES": "CC(C)CC(=O)OC[C@H]1O[C@@](C#N)(c2ccc3c(N)ncnn23)[C@H](O)[C@@H]1O", "test system": "hepatocytes", "measurement": "hepatocyte CLint", "result": "> 318 µL/min/10⁶ cells"}
